Consider three molecules from PMC4962910 (Nature cell biology, 2014).

Test [1] relates to NBS1-GFP positive nucleoli. It counts as cell-based. Conditions: PARP inhibition (Supplementary Fig. 6c). Put shortly:
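U2OS cells stably expressing NBS1-GFP (U2OS-NBS1-GFP2) were grown in DME with 10 % fetal bovine serum, penicillin and streptomycin. Medium was supplemented with the PARP inhibitor veliparib (ABT888) for 1 h. Each cell was scored manually as positive or negative by visual presence of GFP signal within nucleoli.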

The next test has as its target T1, NBS1 (Homo sapiens, UniProt O60934).
T1 sequence (O60934 1-382 limits assumed): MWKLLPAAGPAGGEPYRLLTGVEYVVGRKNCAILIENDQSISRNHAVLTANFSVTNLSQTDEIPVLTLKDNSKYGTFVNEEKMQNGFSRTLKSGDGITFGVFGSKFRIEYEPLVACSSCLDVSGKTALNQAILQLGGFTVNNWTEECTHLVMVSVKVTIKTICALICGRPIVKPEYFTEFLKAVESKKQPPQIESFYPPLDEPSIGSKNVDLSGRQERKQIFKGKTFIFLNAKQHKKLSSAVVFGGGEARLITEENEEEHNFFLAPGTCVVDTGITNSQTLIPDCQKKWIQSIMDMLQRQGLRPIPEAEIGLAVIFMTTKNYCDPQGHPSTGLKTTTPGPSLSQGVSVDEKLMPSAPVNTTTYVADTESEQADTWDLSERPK
In words: Isothermal titration calorimetry. It counts as binding.

Test [2] addresses NBS1 N-terminal FHA-BRCT region (sample of the ITC) (human). In words: ITC. On the technique in general: Isothermal titration calorimetry measures the heat released or taken up as one component is titrated into another.

Non-standard residues stand in square brackets, D forms with d. Residues, ends and D or L forms follow the SMILES beside them. No end group written: not given here. pT = C[C@@H](OP(=O)(O)O)[C@H](N)C(=O)O; pS = N[C@@H](COP(=O)(O)O)C(=O)O

Turning to `C[C@]1(c2nc3c(C(N)=O)cccc3[nH]2)CCCN1` [PARP inhibition, Veliparib], the “number of cells with NBS1-GFP positive nucleoli” value in test [1] is reported as “small but reproducible decrease”.

For orientation: Kd means the equilibrium constant for the complex coming apart. Higher therefore signals a looser complex. On to `CC(C)[C@H](NC(=O)[C@H](CC(=O)O)NC(=O)[C@@H](NC(=O)[C@H](CCC(=O)O)NC(=O)[C@H](CC(=O)O)NC(=O)[C@H](COP(=O)(O)O)NC(=O)[C@H](CO)NC(=O)[C@H](CO)NC(=O)[C@@H](N)CO)[C@@H](C)OP(=O)(O)O)C(=O)N[C@@H](CCC(=O)O)C(=O)O` [SDET] (H-SSS[pS]DE[pT]DVE-OH), for which the Kd at NBS1 is about 1000 nM.

In the case of SSS[pS]DE[pT]DVE [Treacle SDET phosphopeptide (SSSpSDEpTDVE)], the Kd in test [2] stood at 1000 nM.
